Experimental data as given in ChEMBL document CHEMBL1146920, “3-[5-(4,5-dihydro-1H-imidazol-2-yl)-furan-2-yl]phenylamine (Amifuraline), a promising reversible and selective peripheral MAO-A inhibitor” (J Med Chem, 2006).

What was measured:
[1] = molecular target: T1, Amine oxidase [flavin-containing] B (Rattus norvegicus, UniProt P19643); test: Decrease in MAO-B activity in Sprague-Dawley rat brain at 50 mg/kg, ip; assay type: functional, organism-based; design: dose 50 mg/kg, route intraperitoneal; conditions: in vivo
T1 sequence (P19643 whole entry): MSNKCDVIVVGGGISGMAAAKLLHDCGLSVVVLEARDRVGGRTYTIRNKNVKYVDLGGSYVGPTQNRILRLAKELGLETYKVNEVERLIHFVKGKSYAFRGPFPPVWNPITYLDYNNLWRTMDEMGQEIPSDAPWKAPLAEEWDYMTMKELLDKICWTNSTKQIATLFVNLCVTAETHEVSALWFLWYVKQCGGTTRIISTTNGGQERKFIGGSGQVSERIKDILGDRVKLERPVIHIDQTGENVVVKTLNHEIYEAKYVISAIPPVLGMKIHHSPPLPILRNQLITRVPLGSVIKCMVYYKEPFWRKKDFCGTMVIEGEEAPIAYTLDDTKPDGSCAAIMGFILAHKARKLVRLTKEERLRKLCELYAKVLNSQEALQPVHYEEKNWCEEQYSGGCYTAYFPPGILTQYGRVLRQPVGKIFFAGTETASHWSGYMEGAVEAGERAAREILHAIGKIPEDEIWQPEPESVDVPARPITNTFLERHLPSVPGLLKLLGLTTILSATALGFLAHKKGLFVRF
Summary of the method: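 Male Sprague Dawley rats (~250 g), four per group, got three ip doses of 50 mg/kg (10 mg/mL in saline or DMSO/saline), 20 h, 4 h 30 min and 1 h 30 min before sacrifice. Brain was stored at -80 °C and homogenized in 50 mM phosphate, pH 7.5. Homogenate was incubated 20 min at 37 °C with 20 µM [14C]PEA plus 0.1 µM clorgyline. Extracted product was scintillation-counted and compared with vehicle.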

[2] = molecular target: T2, Amine oxidase [flavin-containing] A (Rattus norvegicus, UniProt P21396); test: Inhibition of MAO-A in rat liver assessed as decrease in [14C]5-HT oxidation at 10 uM after 20 mins relative to control; assay type: functional; conditions: read-out: Activity
T2 sequence (P21396 whole entry): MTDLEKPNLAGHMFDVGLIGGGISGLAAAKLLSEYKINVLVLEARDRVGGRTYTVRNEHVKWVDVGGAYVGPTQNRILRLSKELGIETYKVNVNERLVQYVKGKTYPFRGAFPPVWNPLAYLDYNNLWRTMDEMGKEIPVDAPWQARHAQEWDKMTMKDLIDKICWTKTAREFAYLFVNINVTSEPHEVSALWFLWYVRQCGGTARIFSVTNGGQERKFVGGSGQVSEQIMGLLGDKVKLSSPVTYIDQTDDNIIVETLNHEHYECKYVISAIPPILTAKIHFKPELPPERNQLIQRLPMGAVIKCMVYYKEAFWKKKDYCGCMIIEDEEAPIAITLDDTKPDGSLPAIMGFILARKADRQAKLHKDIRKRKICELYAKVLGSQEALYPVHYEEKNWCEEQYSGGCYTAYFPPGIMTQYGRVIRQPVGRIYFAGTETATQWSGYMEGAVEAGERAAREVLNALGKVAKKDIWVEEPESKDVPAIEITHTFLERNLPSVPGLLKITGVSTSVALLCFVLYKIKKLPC
Summary of the method: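 Rat liver homogenate (0.5 mg/mL) in 50 mM phosphate, pH 7.4, incubated 20 min at 37 °C with 10 µM compound or vehicle. MAO-A activity read with 200 µM [14C]serotonin, before and after washing (40 000 g centrifugation, buffer wash, resuspension). Expressed as percent of unwashed vehicle-treated homogenate; duplicate experiments.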

[3] = molecular target: T2, Amine oxidase [flavin-containing] A; test: Inhibition of MAO-A in rat liver assessed as inhibition of [14C]5-HT oxidation; assay type: functional
Summary of the method: (§1)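 Rat liver homogenized in 50 mM sodium phosphate, pH 7.5, with protease inhibitors, then filtered. 10-20 µg crude protein incubated 20 min at 37 °C with the test compound across increasing concentrations. MAO-A substrate: 200 µM [14C]5-HT. MAO-B substrate: 20 µM [14C]PEA plus 0.1 µM clorgyline. Stopped with 4 N HCl; product extracted into ethyl acetate/toluene and counted by scintillation. IC50 taken from sigmoid curves; three experiments.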

[4] = molecular target: T1, Amine oxidase [flavin-containing] B; test: Inhibition of MAO-B in rat liver assessed as inhibition of [14C]PEA oxidation in presence of 0.1 uM clorgyline; assay type: functional; summary of the method: as §1
[5] = molecular target: T2, Amine oxidase [flavin-containing] A; test: Residual activity at MAO-A in Sprague-Dawley rat liver at 50 mg/kg, ip; assay type: functional, organism-based; design: dose 50 mg/kg, route intraperitoneal; conditions: read-out: Activity
Summary of the method: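 Male Sprague Dawley rats (about 250 g) received three i.p. injections of 50 mg/kg (10 mg/mL in DMSO/saline or saline) or vehicle, given 20 h, 4 h 30 min and 1 h 30 min before sacrifice. Four rats per group; three per vehicle control. Frozen liver homogenate assayed for MAO-A with 200 µM [14C]5-HT. Expressed relative to vehicle-treated animals.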

Monoamine oxidase = molecular target: T3, Monoamine oxidase (Rattus norvegicus, UniProt P19643+P21396); test: Binding affinity to I2-IBS, imidazoline binding site of MAO; assay type: functional
T3 sequence (P19643 whole entry): T1 sequence (P19643 whole entry)
T3 sequence (P21396 whole entry): T2 sequence (P21396 whole entry)

| Compound | inhibition at 10 µM [2] [%] | IC50 [3] [nM] | Log Ki (Monoamine oxidase) | also measured |
| --- | --- | --- | --- | --- |
| c1ccc(-c2ccc(C3=NCCN3)cn2)cc1 | 53 | 1800 |  | Activity [1]: Active |
| OCc1ccc(-c2ccc(C3=NCCN3)o2)cc1 | 79 | 1200 |  |  |
| Nc1cccc(-c2ccc(C3=NCCN3)o2)c1 [AMIFURALINE] | 85 | 600 |  | IC50 [4]: 19100 nM; activity at 50 mg/kg [5]: 36% |
| C(=C\c1ccccc1)/C1=NCCN1 [TRACIZOLINE] |  |  | -8.72 |  |
| c1ccc([C@H]2O[C@@H]2C2=NCCN2)cc1 (relative stereo) |  |  | -7.55 |  |
| C1=C(C2=NCCN2)CCc2ccccc21 |  |  | -7.95 |  |
| c1ccc(-c2ccc(C3=NCCN3)o2)cc1 [FURALINE] |  |  | -7.68 |  |
